ChEMBL document CHEMBL1154853, “New 1,3-oxazolo[4,5-c]quinoline derivatives: synthesis and evaluation of antibacterial and antituberculosis properties” (2010)
Values after ≈ are worked out from the molar mass of the structure shown. Values joined by “and” are separate entries in the source; they are usually repeats but may differ in a detail not shown here. Identical values can stand only once.

Assays:
Format in all cases: functional
Pseudomonas aeruginosa [1] = assay: Antimicrobial activity against Pseudomonas aeruginosa ATTC 27853 after 16 to 18 hrs by serial dilution method
Summary of the method: (§1)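 Tube broth dilution: serial drug dilutions in Mueller Hinton broth, pH adjusted to 5.0 with phosphate buffer. A standardized bacterial suspension was inoculated and incubated 16-18 h at 37 °C. MIC was read as the lowest drug concentration with no visible growth. Ciprofloxacin served as the reference.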

Staphylococcus aureus [2] = assay: Antimicrobial activity against Staphylococcus aureus […] after 16 to 18 hrs by serial dilution method; summary of the method: as §1
Pseudomonas aeruginosa [3] = assay: Antimicrobial activity against Pseudomonas aeruginosa ATTC 27853 at MIC after 3 to 4 days by disc diffusion method
Klebsiella pneumoniae [4] = assay: Antimicrobial activity against Klebsiella pneumoniae at MIC after 3 to 4 days by disc diffusion method
[5] = test system: Mycobacterium tuberculosis; assay: Antitubercular activity against Mycobacterium tuberculosis H37Rv at MIC after 24 hrs by broth microdilution method
Summary of the method: (§2)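 M. tuberculosis H37Rv grown in Middlebrook 7H9 with 10% OADC, diluted to McFarland 1, 50 µl added to 150 µl fresh medium. Compounds from 2 mg/mL DMF stocks tested at 1, 10 and 100 µg/mL; DMF-only controls. 7 days at 37 °C, then 0.01% resazurin added with 24 h further incubation. MIC = lowest concentration preventing blue-to-pink change.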

Klebsiella pneumoniae [6] = assay: Antimicrobial activity against Klebsiella pneumoniae after 16 to 18 hrs by serial dilution method; summary of the method: as §1
Staphylococcus aureus [7] = assay: Antimicrobial activity against Staphylococcus aureus […] at MIC after 3 to 4 days by disc diffusion method
Escherichia coli [8] = assay: Antimicrobial activity against Escherichia coli […] after 16 to 18 hrs by serial dilution method; summary of the method: as §1
Escherichia coli [9] = assay: Antimicrobial activity against Escherichia coli […] at MIC after 3 to 4 days by disc diffusion method
[10] = test system: Mycobacterium tuberculosis; assay: Antitubercular activity against Mycobacterium tuberculosis H37Rv after 24 hrs by broth microdilution method; summary of the method: as §2

| SMILES | MIC (Pseudomonas aeruginosa [1]) [mg/L] | MIC (Staphylococcus aureus [2]) [mg/L] | diameter of the inhibition zone (DIZ) (Pseudomonas aeruginosa [3]) | diameter of the inhibition zone (DIZ) (Klebsiella pneumoniae [4]) | inhibition (INH) [5] [%] | MIC (Klebsiella pneumoniae [6]) [mg/L] | diameter of the inhibition zone (DIZ) (Staphylococcus aureus [7]) | MIC (Escherichia coli [8]) [mg/L] | diameter of the inhibition zone (DIZ) (Escherichia coli [9]) | MIC [10] [mg/L] |
| --- | --- | --- | --- | --- | --- | --- | --- | --- | --- | --- |
| O=C(Nc1ccc(F)cc1)Nc1c(-c2ccc(F)cc2)nc2ccccc2c1O | 6.25 (≈ 16 µM) | 6.25 (≈ 16 µM) | 17 mm | 16 mm | 95 | 6.25 (≈ 16 µM) | 18 mm | 6.25 (≈ 16 µM) | 24 mm | 10 (≈ 25.6 µM) |
| Fc1cccc(-c2nc3ccccc3c3oc(NCc4ccccc4)nc23)c1 | 6.25 (≈ 16.9 µM) | 6.25 (≈ 16.9 µM) | 19 mm | 18 mm | 99 | 6.25 (≈ 16.9 µM) | 22 mm | 6.25 (≈ 16.9 µM) | 23 mm | 1 (≈ 2.71 µM) |
| O=C(NCc1ccccc1)Nc1c(-c2ccc(F)cc2)nc2ccccc2c1O | 50 (≈ 129 µM) | 6.25 (≈ 16.1 µM) | <10 mm | <10 mm | 95 | 50 (≈ 129 µM) | 16 mm | 50 (≈ 129 µM) | <10 mm | 10 (≈ 25.8 µM) |
| CCCCCNC(=O)Nc1c(-c2ccc(F)cc2)nc2ccccc2c1O | 50 (≈ 136 µM) | 50 (≈ 136 µM) | <10 mm | <10 mm | 0 | 50 (≈ 136 µM) | <10 mm | 6.25 (≈ 17 µM) | 20 mm | > 100 |
| O=C(Nc1cccc(Cl)c1)Nc1c(-c2ccc(F)cc2)nc2ccccc2c1O | 6.25 (≈ 15.3 µM) | 6.25 (≈ 15.3 µM) | 20 mm | 20 mm | 95 | 6.25 (≈ 15.3 µM) | 18 mm | 6.25 (≈ 15.3 µM) | 22 mm | 10 (≈ 24.5 µM) |
| CCCCCNc1nc2c(-c3cccc(F)c3)nc3ccccc3c2o1 | 12.5 (≈ 35.8 µM) | 12.5 (≈ 35.8 µM) | 14 mm | 12 mm | 95 | 12.5 (≈ 35.8 µM) | 11 mm | 6.25 (≈ 17.9 µM) | 24 mm | 10 (≈ 28.6 µM) |
| Fc1ccc(Nc2nc3c(-c4cccc(F)c4)nc4ccccc4c3o2)cc1 | 6.25 (≈ 16.7 µM) | 6.25 (≈ 16.7 µM) | 25 mm | 19 mm | 99 | 6.25 (≈ 16.7 µM) | 22 mm | 6.25 (≈ 16.7 µM) | 25 mm | 1 (≈ 2.68 µM) |
| COc1ccccc1NC(=O)Nc1c(-c2ccc(F)cc2)nc2ccccc2c1O | 6.25 (≈ 15.5 µM) | 6.25 (≈ 15.5 µM) | 16 mm | 19 mm | 99 | 6.25 (≈ 15.5 µM) | 17 mm | 6.25 (≈ 15.5 µM) | 21 mm | 1 (≈ 2.48 µM) |
| O=C(Nc1ccc(F)cc1)Nc1c(-c2cccc(F)c2)nc2ccccc2c1O | 6.25 (≈ 16 µM) | 6.25 (≈ 16 µM) | 19 mm | 16 mm | 95 | 6.25 (≈ 16 µM) | 20 mm | 6.25 (≈ 16 µM) | 21 mm | 10 (≈ 25.6 µM) |
| O=C(NCCc1ccccc1)Nc1c(-c2cccc(F)c2)nc2ccccc2c1O | 50 (≈ 125 µM) | 50 (≈ 125 µM) | <10 mm | <10 mm | 0 | 50 (≈ 125 µM) | <10 mm | 50 (≈ 125 µM) | <10 mm | > 100 |
| Cc1cc(C)cc(NC(=O)Nc2c(-c3ccc(F)cc3)nc3ccccc3c2O)c1 | 50 (≈ 125 µM) | 50 (≈ 125 µM) | <10 mm | <10 mm | 0 | 50 (≈ 125 µM) | <10 mm | 50 (≈ 125 µM) | <10 mm | > 100 |
| O=C(NCc1ccccc1)Nc1c(-c2cccc(F)c2)nc2ccccc2c1O | 6.25 (≈ 16.1 µM) | 6.25 (≈ 16.1 µM) | 20 mm | 18 mm | 95 | 6.25 (≈ 16.1 µM) | 18 mm | 6.25 (≈ 16.1 µM) | 21 mm | 10 (≈ 25.8 µM) |
| O=C(Nc1ccccc1)Nc1c(-c2cccc(F)c2)nc2ccccc2c1O | 6.25 (≈ 16.7 µM) | 6.25 (≈ 16.7 µM) | 18 mm | 20 mm | 95 | 6.25 (≈ 16.7 µM) | 17 mm | 6.25 (≈ 16.7 µM) | 20 mm | 10 (≈ 26.8 µM) |
| N#Cc1cccc(NC(=O)Nc2c(-c3cccc(F)c3)nc3ccccc3c2O)c1 | 6.25 (≈ 15.7 µM) | 6.25 (≈ 15.7 µM) | 19 mm | 18 mm | 0 | 6.25 (≈ 15.7 µM) | 19 mm | 6.25 (≈ 15.7 µM) | 23 mm | > 100 |
| CCCCCNC(=O)Nc1c(-c2cccc(F)c2)nc2ccccc2c1O | 12.5 (≈ 34 µM) | 12.5 (≈ 34 µM) | 11 mm | 12 mm | 0 | 12.5 (≈ 34 µM) | 12 mm | 6.25 (≈ 17 µM) | 22 mm | > 100 |
| COc1ccccc1NC(=O)Nc1c(-c2cccc(F)c2)nc2ccccc2c1O | 6.25 (≈ 15.5 µM) | 6.25 (≈ 15.5 µM) | 18 mm | 19 mm | 99 | 6.25 (≈ 15.5 µM) | 19 mm | 6.25 (≈ 15.5 µM) | 22 mm | 1 (≈ 2.48 µM) |
| CSc1ccc(NC(=O)Nc2c(-c3cccc(F)c3)nc3ccccc3c2O)cc1 | 50 (≈ 119 µM) | 50 (≈ 119 µM) | <10 mm | <10 mm | 0 | 50 (≈ 119 µM) | <10 mm | 6.25 (≈ 14.9 µM) | 22 mm | > 100 |
| COc1ccccc1Nc1nc2c(-c3cccc(F)c3)nc3ccccc3c2o1 | 6.25 (≈ 16.2 µM) | 6.25 (≈ 16.2 µM) | 21 mm | 21 mm | 99 | 6.25 (≈ 16.2 µM) | 21 mm | 6.25 (≈ 16.2 µM) | 24 mm | 1 (≈ 2.59 µM) |
| CSc1ccc(Nc2nc3c(-c4cccc(F)c4)nc4ccccc4c3o2)cc1 | 6.25 (≈ 15.6 µM) | 6.25 (≈ 15.6 µM) | 20 mm | 22 mm | 95 | 6.25 (≈ 15.6 µM) | 20 mm | 6.25 (≈ 15.6 µM) | 23 mm | 10 (≈ 24.9 µM) |
| Fc1cccc(-c2nc3ccccc3c3oc(Nc4ccccc4)nc23)c1 | 6.25 (≈ 17.6 µM) | 6.25 (≈ 17.6 µM) | 22 mm | 20 mm | 95 | 6.25 (≈ 17.6 µM) | 20 mm | 6.25 (≈ 17.6 µM) | 26 mm | 10 (≈ 28.1 µM) |
| N#Cc1cccc(Nc2nc3c(-c4cccc(F)c4)nc4ccccc4c3o2)c1 | 12.5 (≈ 32.9 µM) | 12.5 (≈ 32.9 µM) | 14 mm | 12 mm | 0 | 12.5 (≈ 32.9 µM) | 11 mm | 12.5 (≈ 32.9 µM) | 16 mm | > 100 |
| O=C(O)c1cn(C2CC2)c2cc(N3CCNCC3)c(F)cc2c1=O [CIPROFLOXACIN] | – | – | 31 mm and 25 mm | 25 mm and 22 mm | – | 6.25 (≈ 18.9 µM) | 26 mm and 24 mm | – | 28 mm and 29 mm | – |
| NNC(=O)c1ccncc1 [ISONIAZID] | – | – | – | – | 95 | – | – | – | – | 1.5 (≈ 10.9 µM) |
| CO[C@H]1/C=C/O[C@@]2(C)Oc3c(C)c(O)c4c(O)c(c(/C=N/N5CCN(C)CC5)c(O)c4c3C2=O)NC(=O)/C(C)=C\C=C\[C@H](C)[C@H](O)[C@@H](C)[C@@H](O)[C@@H](C)[C@H](OC(C)=O)[C@@H]1C [RIFAMPIN] | – | – | – | – | 99 | – | – | – | – | 0.5 (≈ 0.608 µM) |
